Laboratory results taken from the RNAGym collection of RNA variant scans (doi:10.1126/science.aae0568).
This sample holds only a part of the variants without activity.

B1: tRNA (parent)
chain: GUUCCGUUGGCGUAAUGGUAACGCGUCUCCCUCCUAAGGAGAAGACUGCGGGUUCGAGUCCCGUACGGAACG

Variants of: B1
Assay: yeast fitness relative to wild type (ratio to wild type); higher = fitter; tRNA-Arg(CCU), competitive growth, 37 C, YPD
Summary of the method: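 Amplicons of the tRNA-Arg(CCU) gene were sequenced, 100-nucleotide paired-end, from the start population and from each end population of a pooled yeast competition. The competition, in six parallel replicates, lasted 24 hours in YPD at 37°C. Fitness relative to wild type was calculated from changes in genotype frequencies. Genotypes had to have ≥ 100 starting reads, and estimates < 0.5 were set to 0.5.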

Variant	yeast fitness
GUUCUGUUGGCGUAAUGGUAACGCGUCUCCCUCCUAAGGAGAAGACUGCGGGUUCGAGUCCCGUACGGACCG [C5U A70C]	1.06
GUUCUGUUGGCGUAAUGGUAACGCGUCUCCCUCCUAAGGAGCAGACUGCGGGUUCGAGUCCCGUAUGGAACG [C5U A42C C66U]	0.793
GUUCUGUUGGCGUAAUGGUAACGCGUCUCCCUCCUAAGGAGAAGACUGCGGGUUCGAGUCCCGUUCGCAACG [C5U A65U G68C]	0.541
GUUCUGUUGGCGUAAUGGUAACGCGUCUCCCUCCUAAGGAGGAGGCUGCGGGUUGGAGUCCCGUACGGAACG [C5U A42G A45G C55G]	≤ 0.5
GUUCUGUUGGCGUAAUGGUAACGCGUCUCCCUCCUAUGGAGAAGACUGCGGGUUCGAGUCCCGUACGGAACG [C5U A37U]	0.732
GUUCUGUUGGCGUAAUGGUAACGCGUCUCCCUCCUAUGGAGAAGACUGAGGGUUCCAGUCCCGUACGGAACG [C5U A37U C49A G56C]	≤ 0.5
GUUCUGUUGGCGUAAUGGUAACGCGUCUCCCUCCUAAGGAGAAGUCUGCGGGUUCAAGUCCCGUACGGAACG [C5U A45U G56A]	0.715
GUUCUGUUGGCGUAAUGGUAACGCGUCUCCCUCCUAAGGAGAGGGCUGCGGGUUCGAGUCCCGUACGGAACG [C5U A43G A45G]	0.669
GUUCUGUUGGCGUAAUGGUAACGCGUCUCCCUCCUAAGGAGAAGCCUGCGGGUUCGACUCCCGUACGGAACG [C5U A45C G58C]	0.977
GUUCUGUUGGCGUAAUGGUAACGCGUCUCCCUCCUAUGGAGAAGACUGCGGGUUCCAGUCCCGUACGGAACG [C5U A37U G56C]	0.686
GUUCUGUUGGCGUAAUGGUAACGCGUCUCCCUCCUAAGGAGAAGACUGCGGGUUCGCGUCCCGUACGGAACG [C5U A57C]	0.659
GUUCUGUUGGCGUAAUGGUAACGCGUCUCCCUCCUAAGGAGAAGACUGCGGGUUCGGGUCCCGUACGGAACG [C5U A57G]	0.807
GUUCUGUUGGCGUAAUGGUAACGCGUCUCCCUCCUAAGGAGGAGACUGCGCGUUCGAGUCCCGUACGGAACG [C5U A42G G51C]	0.549
GUUCUGUUGGCGUAAUGGUAACGCGUCUCCCUCCUAAGGGGAGGACUGCGGGUUUGAGUCCCGUACGGAACG [C5U A40G A43G C55U]	≤ 0.5
GUUCUGUUGGCGUAAUGGUAACGCGUCUCCCUCCUAAGGUGAAGACUGCGGGUUCAAGUCCCGUACCGAACG [C5U A40U G56A G67C]	≤ 0.5
GUUCUGUUGGCGUAAUGGUAACGCGUCUCCCUCCUAAGGAGAAGACUGCGGGUUCGGGUCCCGUAUGGAACG [C5U A57G C66U]	0.655
GUUCUGUUGGCGUAAUGGUAACGCGUCUCCCUCCUACGGAGAAGACUGCGGGUACGAGUCCCGUACGGAACG [C5U A37C U54A]	≤ 0.5
GUUCUGUUGGCGUAAUGGUAACGCGUCUCCCUCCUAAGGAGGAGACUGCGGGUUCGAGUCCCGUACGGAACG [C5U A42G]	0.728
GUUCUGUUGGCGUAAUGGUAACGCGUCUCCCUCCUAAGGAGCAGACUGCGGGUUCGAGUCCCGUACGGAACG [C5U A42C]	1.01

Variant	yeast fitness
GUUCUGUUGGAGUGAUGGUAACGCGUCUCCCUCCUAAGGAGGAGACUGCGGGUUUGAGUCCCGUUCGGAACG [C5U C11A A14G A42G C55U A65U]	≤ 0.5
GUUCUGUUGGCGUAAUGGUAACGCGUCUCCCUCCUAAGGAGAAGACUGCGGGUUCGCGUCCUGUACGGAACG [C5U A57C C62U]	0.54
GUUCUGUUGGCGUAAUGGUAACGCGUCUCCCUCCUAAGGCGAAGAAUGCGGGUUCGAGUCCCGUACGGAACG [C5U A40C C46A]	0.794
GUUCUGUUGGCGUAAUGGUAACGCGUCUCCCUCCUAGGGAGAAGCCUGCGGGUUCGAGUCGCGUACGGAUCG [C5U A37G A45C C61G A70U]	≤ 0.5
GUUCUGUUGGCGUAAUGGUAACGCGUCUCCCUCCUAAGGAGAUGACUGUGGGUUCGAGUCCCGUAUGGAACG [C5U A43U C49U C66U]	≤ 0.5
GUUCUGUUGGCGUAAUGGUAACGCGUCUCCCUCCUAAGGAGAAGGCUGGGGGUUCGAGCUCCGUACGGCACG [C5U A45G C49G U59C C60U A69C]	≤ 0.5
GUUCUGUUGGCGUAAUGGUAACGCGUCUCCCUCCUAGGGAGAAGACGGCGGGUUCGAGUCCCGUACGGGACG [C5U A37G U47G A69G]	≤ 0.5
GUUCUGUUGGCGUAAUGGUAACGCGUCUCCCUCCUAAGGCGAAGAAUGCGGGUACGAGUCCCGUACGGAACG [C5U A40C C46A U54A]	0.55
GUUCUGUUGGCGUAAUGGUAACGCGUCUCCCUCCUAAGGAGAAGCCUGCGGGUUCGAGUCCAGUACGGAACG [C5U A45C C62A]	0.701
GUUCUGUUGGCGUAAUGGUAACGCGUCUCCCUCCUAAGGAGAAGCCUGCGGGUUCGAGUCCUGUACGGAACG [C5U A45C C62U]	0.768
GUUCUGUUGGCGUAAUGGUAACGCGUCUCCCUCCUAAGGAGAAGCCUGCGGGUUUGAGUCCCGUACGCAACG [C5U A45C C55U G68C]	0.57
GUUCUGUUGGCGUAAUGGUAACGCGUCUCCCUCCUAAGGAGAAGCCUGCGGGUUCGAGUCCCGUACGGAACG [C5U A45C]	1.06
GUUCUGUUGGAGUGAUGGUAACGCGUCUCCCUCCUAAGGAGAAGACUGCGGGUUCGAGUCCCGUACGGAACG [C5U C11A A14G]	≤ 0.5
GUUCUGUUGGCGUAAUGGUAACGCGUCUCCCUCCUAUGGAGAAGACUGCGGGUUCGAGUCCCGUACGGUACG [C5U A37U A69U]	0.634
GUUCUGUUGGCGUAAUGGUAACGCGUCUCCCUCCUAGGGAGACGACUGCGGGUUCGAGCCCUGUACGGAACG [C5U A37G A43C U59C C62U]	≤ 0.5
GUUCUGUUGGCGUAAUGGUAACGCGUCUCCCUCCUACGGAGAAGACCGCGGGUUCGAGUCUCGUACGGAACG [C5U A37C U47C C61U]	≤ 0.5
GUUCUGUUGGCGUAAUGGUAACGCGUCUCCCUCCUAAGGAGAGGACUGCGGGUUCGAGUCCCGUACGGAACG [C5U A43G]	0.966
GUUCUGUUGGCGUAAUGGUAACGCGUCUCCCUCCUAAGGAGAUGACUGCGGGUUCGAGUCCCGUACGGAACG [C5U A43U]	0.918
